Measurements published in ChEMBL document CHEMBL5653608 (Br J Pharmacol, 2011).

What was measured:
[1] = Induction of relaxation in […] C57BL/6 mouse trachea at 0.1 to 30 uM incubated for 30 mins relative to control (reference value: 21.6 +/- 8.8%); format: functional; parameters: scale not given: the % may be the effect or the level left; conditions: dose 0.1-30 µM, 0.5 h
[2] = Induction of relaxation in nifedipine-induced carbachol pre-contracted rings of Beagle dog bronchioles incubated for 1 hr; format: functional, tissue-based, Canis lupus familiaris, Bronchiole
Method in brief: (§1)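 Beagle bronchiole rings held at 1 g tension in Krebs at 37°C (with propranolol and phentolamine), primed with 80 mM KCl. Rings were precontracted with 1 µM carbachol, then antagonist (3–100 nM) or vehicle was equilibrated for 1 h. Cumulative PGE2 relaxation curves followed, with final 10 µM nifedipine defining maximal relaxation. KB by the Lew and Angus method.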

[3] = Induction of relaxation in forskolin-induced carbachol pre-contracted C57BL/6 mouse trachea incubated for 30 mins; format: functional, tissue-based
Method in brief: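 Male C57BL/6 tracheal rings at 0.35 g tension in Krebs (95% O2/5% CO2, 37°C). Rings were precontracted with 10 µM carbachol before cumulative half-log PGE2 (0.1 nM–30 µM). Curves were repeated in the same ring after 30 min with 3 nM antagonist or DMSO, and 10 µM forskolin set maximal relaxation. pKB = log(CR−1) − log[B].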

[4] = Inhibition of EFS-induced contraction of human myometrium incubated for 60 mins; format: functional, tissue-based
Method in brief: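 Human myometrial strips (donors aged 24–76) in a 15 mL Krebs bath at 37°C, under EFS at 15 V, 1.5 ms pulses, 10 s every 100 s, at a submaximal 15 Hz. Antagonist (10 or 100 nM) or vehicle was equilibrated for 60 min. Cumulative butaprost (0.1 nM–10 µM) or PGE2 (0.1 nM–3 µM) was given for at least five EFS responses per concentration. pKB was calculated from same-donor concentration ratios.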

[5] = Induction of relaxation in nifedipine-induced carbachol pre-contracted rings of Beagle dog bronchioles incubated for 1 hr relative to control; format: functional, Canis lupus familiaris, Bronchiole; parameters: scale not given: the % may be the effect or the level left; method in brief: as §1

EC50 [2]: 90 nM
EC50 [3]: 133 nM
IC50 [4]: 17.3 nM
SMILES: CCCCC[C@H](O)/C=C/[C@H]1[C@H](O)CC(=O)[C@@H]1C/C=C\CCCC(=O)O [DINOPROSTONE]
Activity [1]: 65.4%
Activity [5]: 82%
